SMILES strings stand for the structures. Calls of active or inactive are those of the source.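 The calls were made as follows: active = compound whose fitted half-maximal VEGF mRNA rise lies within ten times its top tested dose; inconclusive = flat response of 30 to 70% or a poor curve fit; inactive = the rest, including reverse-direction effects.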

The test system of the first test is U2OS VEGF mRNA induction, RT-PCR. Nature of the test: HIF target gene expression activators – cell-based, U2OS, RT-PCR, dry powder, dose response (AID 488843).
Conditions: not given
The procedure, abridged:
(§1)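 Assay system: U2OS osteosarcoma cells, VEGF-A transcript | Buffer or medium: DMEM without phenol red plus 10% FBS | Dosing: Pinned compound dose series | Timing: 24 h pre-dosing growth, then 24 h exposure at 37 °C | Measured by: Multiplex TaqMan RT-qPCR, VEGF-A FAM, beta-actin VIC | Controls: DMSO wells as negative reference | Repeats: Duplicate wells per dose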
Regarding `c1ccc(-c2nnc(-c3ccccn3)nc2N2CCN(c3ccncc3)CC2)cc1`, the AC50 was 7.31 µM.

As for `OCC1CCN(c2nc(-c3ccccn3)nnc2-c2ccccc2)CC1`, the AC50 is 11.1 µM. Turning to `Cc1cccc(CNc2nc(-c3ccccn3)nnc2-c2ccccc2)c1`, the AC50 is 3.83 µM. In the case of `c1ccc(-c2nnc(-c3ccccn3)nc2N2CCC(N3CCOCC3)CC2)cc1`, the AC50 was 8.46 µM. With `c1ccc(CNc2nc(-c3ccccn3)nnc2-c2ccccc2)cc1`, the AC50 is 7.55 µM.

Regarding `Cc1ccc(Nc2nc(-c3ccccn3)nnc2-c2ccccc2)cn1`, the AC50 was 8.83 µM.

For `O=C(NCC1CC1)c1cc(-c2ccccc2)on1`, the AC50 is 14.4 µM. On to `Cc1ccc(NC(=O)c2cc(-c3ccccc3)on2)cn1`, for which the AC50 is 38 µM. For `CN(C)c1nc(-c2ccccn2)nnc1-c1ccccc1`, the AC50 was 6.38 µM.

Turning to `c1ccc(-c2nnc(-c3ccccn3)nc2Nc2nc3ccccc3s2)cc1`, the AC50 is 1.71 µM.

As for `O=C(NCCCN1CCOCC1)c1cc(-c2ccccc2)on1`, the AC50 was 30.7 µM. In the case of `c1ccc(-c2nnc(-c3ccccn3)nc2Nc2cnc3ccccc3n2)cc1`, the AC50 was 4.81 µM. `Cn1c(-c2ccccc2)cnc1Nc1nc(-c2ccccn2)nnc1-c1ccccc1`: the AC50 was 5.34 µM.

With `O=C(NCCN1CCOCC1)c1cc(-c2ccccc2)on1`, the AC50 was 19.6 µM.

Take `c1ccc(-c2nnc(-c3ccccn3)nc2NCC2CC2)cc1`: the AC50 was 8.4 µM. `O=C(Nc1ccc2ccccc2n1)c1cc(-c2ccccc2)on1`: the AC50 is 7.99 µM. For the compound `C=CCNc1nc(-c2ccccn2)nnc1-c1ccccc1`, the AC50 was 7 µM. On the same count and under the same terms, under `OCCCNc1nc(-c2ccccn2)nnc1-c1ccccc1` stands 10.7 µM; under `CN1CCN(c2nc(-c3ccccn3)nnc2-c2ccccc2)CC1`, 8.76 µM; under `CCCCNC(=O)c1cc(-c2ccccc2)on1`, 12.4 µM. On the same count and under the same terms, under `O=C(NCCCO)c1cc(-c2ccccc2)on1` stands 22.3 µM; under `Cc1cccc(Nc2nc(-c3ccccn3)nnc2-c2ccccc2)n1`, 12.9 µM; under `c1ccc(-c2nnc(-c3ccccn3)nc2NCC2CCCCC2)cc1`, 3.04 µM. On to `c1ccc(-c2csc(Nc3nc(-c4ccccn4)nnc3-c3ccccc3)n2)cc1`, for which the AC50 is 2.69 µM.

Turning to `c1ccc(-c2nnc(Nc3nc(-c4ccccn4)nnc3-c3ccccc3)s2)cc1`, the AC50 is 2.81 µM. The same measure, in the same setting: the figure for `c1ccc(-c2nnc(-c3ccccn3)nc2NCCCN2CCOCC2)cc1` is 9.7 µM; for `O=C(NCCCn1ccnc1)c1cc(-c2ccccc2)on1` it is 16 µM; for `c1ccc(-c2nnc(-c3ccccn3)nc2NCCN2CCOCC2)cc1` it is 8.52 µM.

Regarding `CC(C)(C)CCNc1nc(-c2ccccn2)nnc1-c1ccccc1`, the AC50 was 3.58 µM. For `Cc1ccc(CNc2nc(-c3ccccn3)nnc2-c2ccccc2)cc1`, the concentration at half-maximal activity (AC50) was 3.46 µM. Same read-out and setting: under `Cc1ccccc1CNc1nc(-c2ccccn2)nnc1-c1ccccc1` stands 5.64 µM; under `O=C(NCCCCO)c1cc(-c2ccccc2)on1`, 8.59 µM; under `c1ccc(-c2cnc(Nc3nc(-c4ccccn4)nnc3-c3ccccc3)s2)cc1`, 4.96 µM.

System in the next test: not listed separately
Described as above. As to conditions: U2OS VEGF mRNA induction, RT-PCR; at 38 µM (top of the series). The procedure, abridged: as §1
Turning to `O=C(c1cc(-c2ccccc2)on1)N1CCC(N2CCOCC2)CC1`, the activation (VEGF mRNA increase) was 13% (inactive). Regarding `O=C(Nc1cn2ccccc2n1)c1cc(-c2ccccc2)on1`, the activation (VEGF mRNA increase) was 20.3% (inactive). Consider `Cn1c(-c2ccccc2)cnc1NC(=O)c1cc(-c2ccccc2)on1`, for which the activation (VEGF mRNA increase) is -1.36% (inactive). On the same count and under the same terms, the figure for `O=C(Nc1ncc(-c2ccccc2)o1)c1cc(-c2ccccc2)on1` is 1.3% (inactive); for `O=C(Nc1nc(-c2ccccc2)cs1)c1cc(-c2ccccc2)on1` it is 3.91% (inactive). `O=C(Nc1nc2ccccc2s1)c1cc(-c2ccccc2)on1`: the activation (VEGF mRNA increase) was 4.08% (inactive). In the case of `O=C(c1cc(-c2ccccc2)on1)N1CCC(CO)CC1`, the activation (VEGF mRNA increase) is 14.4% (inactive). Take `O=C(c1cc(-c2ccccc2)on1)N1CCN(c2ccncc2)CC1`: the activation (VEGF mRNA increase) was 34.7% (inactive).

As for `CN1CCN(C(=O)c2cc(-c3ccccc3)on2)CC1`, the activation (VEGF mRNA increase) was -1.09% (inactive). Regarding `O=C(c1cc(-c2ccccc2)on1)N1CCc2cccnc21`, the activation (VEGF mRNA increase) is 5.19% (inactive). As for `O=C(Nc1ncc2ccccc2n1)c1cc(-c2ccccc2)on1`, the activation (VEGF mRNA increase) was 17.1% (inactive). Turning to `O=C(NC1Cc2ccccc2C1)c1cc(-c2ccccc2)on1`, the activation (VEGF mRNA increase) was -0.187% (inactive). On the same count and under the same terms, the figure for `O=C(NCc1ccccc1)c1cc(-c2ccccc2)on1` is 12.2% (inactive).

On to `Cc1cccc(CNC(=O)c2cc(-c3ccccc3)on2)c1`, for which the activation (VEGF mRNA increase) was 11.8% (inactive). On to `CN(C)CCNC(=O)c1cc(-c2ccccc2)on1`, for which the activation (VEGF mRNA increase) was 4% (inactive). Still for that read-out and setting: the figure for `O=C(NCC1CCCCC1)c1cc(-c2ccccc2)on1` is -2.06% (inactive); for `Cc1cccc(NC(=O)c2cc(-c3ccccc3)on2)n1` it is -4.09% (inactive); for `CC(C)(C)CCNC(=O)c1cc(-c2ccccc2)on1` it is 13.5% (inactive). On the same count and under the same terms, under `O=C(Nc1nnc(-c2ccccc2)s1)c1cc(-c2ccccc2)on1` stands 3.52% (inactive); under `O=C(Nc1cnc2ccccc2c1)c1cc(-c2ccccc2)on1`, 3.98% (inactive). On to `O=C(NCCN1CCCCC1)c1cc(-c2ccccc2)on1`, for which the activation (VEGF mRNA increase) is 14.3% (inactive). Still for that read-out and setting: under `O=C(c1cc(-c2ccccc2)on1)N1CCC(N2CCCC2)CC1` stands 9.95% (inactive); under `Cn1c(NC(=O)c2cc(-c3ccccc3)on2)nc2ccccc21`, 2.87% (inactive). `Cc1ccccc1CNC(=O)c1cc(-c2ccccc2)on1`: the activation (VEGF mRNA increase) was 22.6% (inactive). The same measure, in the same setting: the figure for `O=C(NC1CCc2ccccc2C1)c1cc(-c2ccccc2)on1` (centres undefined) is 14.2% (inactive); for `Cc1ccc(CNC(=O)c2cc(-c3ccccc3)on2)cc1` it is -3.43% (inactive).

One may read the AC50 as the midpoint of the concentration-response curve, whichever way the signal moves.

These data come from PubChem BioAssay AID488843 (Broad Institute, 2010).
